MrgX1 antag: antagonists of human MrgX1 receptor, primary screen, HEK293 cells, Fluo-4 calcium flux; Mas-related G-protein coupled receptor member X1 (Homo sapiens), Q96LB2; BAM8-22 antagonism; stronger effect = lower value; B-score at 10 µM; 310,000 tested, 1.3% active; AID 588676, 2011;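 active means calcium-response B-score plate-corrected more than 3 library SD below zero, starting fluorescence within 5 deviations, no agonist response on first addition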;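 further: peak minus trough fluorescence over baseline after final BAM8-22 challenge near maximal dose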
Target sequence (Q96LB2 whole entry, looked up): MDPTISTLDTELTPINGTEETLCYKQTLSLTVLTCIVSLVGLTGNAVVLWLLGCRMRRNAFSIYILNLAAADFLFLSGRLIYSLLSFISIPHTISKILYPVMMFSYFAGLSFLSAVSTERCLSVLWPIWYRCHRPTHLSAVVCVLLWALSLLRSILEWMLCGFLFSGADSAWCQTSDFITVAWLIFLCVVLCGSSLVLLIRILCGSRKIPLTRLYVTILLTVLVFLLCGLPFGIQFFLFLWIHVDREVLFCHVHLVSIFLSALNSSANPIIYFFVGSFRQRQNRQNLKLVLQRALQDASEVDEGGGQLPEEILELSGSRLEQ
RGS4 inh: RGS4 inhibitors, primary screen, cell-based, HEK293 M3R inducible RGS4, calcium flux; Regulator of G-protein signaling 4 (Homo sapiens), P49798; Fluo-4 calcium flux; stronger effect = higher value; triggered by carbachol at its EC20; B-score at 10 µM; 310,000 tested, 0.45% active; AID 463165, 2010;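 active means B-score, a plate-corrected calcium signal, over three deviations above library mean, with baseline fluorescence within five deviations of library mean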;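 further: RGS4 expression induced by doxycycline in cells with stable M3 receptor; B-score is computed from the integrated fluorescence ratio over baseline after carbachol; higher B-score means a larger calcium signal and so more RGS4 inhibition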
Target sequence (P49798 whole entry, looked up): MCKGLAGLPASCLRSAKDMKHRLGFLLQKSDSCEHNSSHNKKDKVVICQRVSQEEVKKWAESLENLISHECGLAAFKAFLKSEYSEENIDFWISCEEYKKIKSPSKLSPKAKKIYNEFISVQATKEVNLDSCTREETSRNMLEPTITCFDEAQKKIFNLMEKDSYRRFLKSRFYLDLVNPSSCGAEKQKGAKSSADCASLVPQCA
MrgX1 agonist: agonists of human MrgX1 receptor, primary screen, HEK293 cells, Fluo-4 calcium flux. Fluo-4 calcium fluorescence, agonist mode; stronger effect = higher value. B-score at 10 µM. 310,000 tested, 0.44% active;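 active means calcium response B-score plate-corrected fluorescence ratio at least 3 library SD, with starting fluorescence B-score inside 5 SD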
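Material: HEK293 cells stably expressing human MrgX1 receptor | Quantity: 15,000 cells per well | Times: Cells plated overnight, dye loaded 0.5 h 37 °C, 0.5 h room temperature | Measured by: Kinetic Fluo-4 NW fluorescence of intracellular calcium | Control set: Positive and negative controls per plate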
MrgX1 PAM: positive allosteric modulators of MrgX1, primary screen, HEK293 cells, Fluo-4 calcium flux; Mas-related G-protein coupled receptor member X1 (Homo sapiens), Q96LB2; FDSS; stronger effect = higher value; B-score at 10 µM; 310,000 tested, 0.63% active; AID 588675, 2011;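 active means plate-corrected calcium response at least 3 library SD above typical, normal starting fluorescence, not activating the receptor alone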;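 further: compound read alongside a low EC10 to EC30 dose of BAM8-22 agonist; peak minus trough fluorescence over baseline measured at the second addition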
RGS4 pot: RGS4 potentiators or activators, primary screen, cell-based, HEK293 M3R inducible RGS4, calcium flux; 310,000 tested, 0.92% active; B-score at 10 µM; carbachol calcium flux Fluo4; stronger effect = lower value;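 active means B-score of the integrated calcium signal more than 4 SD below the library mean, with starting fluorescence not abnormally high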;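 further: negative B-score means reduced calcium response which marks RGS4 activation or potentiation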
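System: HEK293 FlpIn-TREx cells, stable M3R, doxycycline-inducible RGS4. Timing: overnight RGS4 induction, 30 min dye load 37 °C, 20 min compound RT. Also added: carbachol, ECmax concentration. Measured by: Fluo4 fluorescence kinetic imaging of calcium. Evaluation: integrated calcium ratio converted to B score.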
MrgX1 PAM conf: MrgX1 positive allosteric modulators, duplicate retest, confirmation, HEK293 cells, Fluo-4 calcium flux | Fluo-4 calcium fluorescence, FDSS | 1,200 tested, 13% active | activation (ratio percentage), % at 10 µM | shares compounds with MrgX1 PAM | AID 602413, 2012;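 active means ratio at least 3 SD above the weak peptide control, stable starting fluorescence, no direct agonism earlier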;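 further: compound followed by low BAM8-22 agonist challenge near EC20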
MrgX1 ant reconf: MrgX1 receptor antagonists, duplicate retest, confirmation, HEK293 cells, Fluo-4 calcium flux; BAM8-22 calcium flux; stronger effect = lower value; shares compounds with MrgX1 antag; remaining BAM8-22 calcium response % of control (stronger effect = lower value), % at 10 µM; 2,300 tested, 19% active;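 active means remaining agonist calcium response no higher than 100% minus 3 SD of agonist-only control wells, with starting fluorescence near control levels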;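 further: agonist BAM8-22 given at a near maximal EC90 to ECmax level; peak minus minimum fluorescence divided by baseline after agonist addition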
HEK293 Ca flux: nonspecific calcium signal in parental HEK293, confirmation, counter-screen for MrgX1 antagonist project, parental HEK293 cells, Fluo-4 calcium flux | AID 624111, 2012 | shares compounds with MrgX1 antag | fluorescence ratio F(max-min)/F0 at 10 µM | 4,000 tested, 2% active | Fluo-4 calcium fluorescence, FDSS;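 active means duplicate-averaged calcium fluorescence ratio at least three times the standard deviation of buffer wells, a nonspecific response in parental cells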
HEK293 Ca counter: calcium response in parental HEK293 cells, primary screen, counter-screen for MrgX1 allosteric activator project, cell-based, Fluo-4 calcium flux, duplicate. Fluo-4 fluorescence ratio; stronger effect = higher value. shares compounds with MrgX1 antag. fluorescence ratio F(max-min)/F0 at 10 µM. 4,000 tested, 0.4% active;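 active means calcium fluorescence ratio, averaged over duplicates, at least 3 SD of the buffer-well ratio, meaning a nonspecific response in receptor-free cells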;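 further: untransfected parental HEK293 lacking MrgX1 used as counterscreen for MrgX1 allosteric activators; fluorescence change taken during the second addition on a kinetic imager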
HEK293 Ca cntr2: calcium response in parental HEK293 cells, primary screen, counter-screen for MrgX1 agonist project, cell-based, Fluo-4 calcium flux, duplicate, agonist mode. shares compounds with MrgX1 antag. fluorescence ratio F(max-min)/F0 at 10 µM. Fluo-4 calcium fluorescence (FDSS); stronger effect = higher value. 4,000 tested, 8.7% active;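 active means calcium fluorescence ratio at least three times the spread of buffer wells, meaning a non-specific response in parental cells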
Active calls of the source: *; i = inactive; x = no result given. Shown are actives, neighbours in structure and some others; about 3.5% of the full set was active somewhere.

SMILES	MrgX1 antag	RGS4 inh	MrgX1 agonist	MrgX1 PAM	RGS4 pot	MrgX1 PAM conf	HEK293 Ca flux	HEK293 Ca counter	HEK293 Ca cntr2	others
CCCCOc1ccccc1NC(=O)CSc1nnnn1C(C)(C)C	i	i	i	22.1*	i	i	i	i	i
COc1ccc(OCCC(=O)NCC23CC4CC(CC(C4)C2)C3)cc1	i	i	i	8.85*	i	i	i	i	i
CN(Cc1ccccc1)Cc1nc2c(c(=O)n(C)c(=O)n2C)n1CCCc1ccccc1	i	i	i	8.07*	i	i	i	i	i
O=C(CN(CC1CCCO1)C(=O)CNS(=O)(=O)c1ccc(F)cc1)NC1CCCC1 (stereo unspecified)	i	i	i	i	i	x	x	x	x
Cc1cnc(C(=O)NC2CC(C)(C)Cc3c2cnn3-c2cccc(F)c2)cn1 (stereo unspecified)	i	i	i	7.81*	i	i	i	i	i
CCOC(=O)C1CCCN(C(=O)c2cc3cc(F)ccc3[nH]2)C1 (stereo unspecified)	i	i	i	7.92*	i	i	i	i	i
O=C(O)c1ccc(Cl)c(S(=O)(=O)Nc2ccc(OCc3ccccc3)cc2)c1	i	i	i	i	i	x	x	x	x
COC(=O)CCCC(=O)N1CCCC(CCC(=O)NCc2ccc(F)c(F)c2)C1 (stereo unspecified)	i	i	i	i	i	x	x	x	x
CCc1ccc(CNC(=O)c2cc3c(C)nc4ccccc4c3o2)cc1	i	i	i	i	i	x	x	x	x
O=C(O)c1cccc(S(=O)(=O)Nc2ccccc2C(=O)NCCc2ccccc2)c1	i	i	i	i	i	x	x	x	x
COc1ccc(CNC(=O)CCN2C(=O)c3ccncc3C2=O)cc1OC	i	i	i	26.7*	i	13.2%*	i	i	i
COc1ccccc1NC(=O)COC(=O)c1ccccc1C(=O)N1CCN(c2ccccc2)CC1	i	i	i	i	i	x	x	x	x
CCOC(=O)Cc1csc(NC(=O)c2ccc(Br)o2)n1	i	i	i	16.5*	i	i	i	i	i
Cc1ccc(C)c(N2C(=O)C3C4C=CC(CC4)C3C2=O)c1 (stereo unspecified)	i	i	i	i	i	x	x	x	x
CCOc1ccccc1NC(=O)c1ccc(-n2cncn2)nc1	i	i	i	i	i	x	x	x	x
CCOc1ccc(NC(=O)CN(C)C(=O)CCNC(=O)c2ccc(Br)cc2)cc1OCC	i	i	i	i	i	x	x	x	x
COc1cccc(C(=O)Nc2cccnc2)c1	-4.97*	i	i	i	i	x	i	i	i	MrgX1 ant reconf=i
Cc1ccsc1C(=O)OCC(=O)N1CCc2ccccc2C1	i	i	i	8.88*	i	i	i	i	i
Cc1[nH]n(-c2ccccc2)c(=O)c1C=Nc1ccc(S(N)(=O)=O)cc1	i	i	i	i	i	x	x	x	x
Cc1cc(C(=O)Nc2ccc3[nH]ccc3c2)no1	i	i	i	i	i	x	x	x	x
Cc1ccc(S(=O)(=O)N(C)C)cc1NC(=O)CCCNC(=O)c1ccc(Cl)cc1	i	i	i	i	i	x	x	x	x
CC1(C)C(=S)N(Cc2ccccc2)c2ccccc21	i	i	i	i	i	x	x	x	x
Cc1ccc(NS(=O)(=O)c2ccc(C(=O)NCc3ccncc3)cc2)cc1	-4.62*	i	i	i	i	x	i	i	i	MrgX1 ant reconf=78.6%*
OCCCCCNc1ncnc2ccccc12	i	i	i	22.5*	i	i	i	i	i
CC1(C)c2ccccc2-c2nc3ccccc3cc2C1O (stereo unspecified)	i	i	i	9.61*	i	i	i	i	i
SMILES	MrgX1 antag	RGS4 inh	MrgX1 agonist	MrgX1 PAM	RGS4 pot	MrgX1 PAM conf	HEK293 Ca flux	HEK293 Ca counter	HEK293 Ca cntr2	others
CC(C)=CCc1c(C)nc2ccccc2c1C(=O)O	i	i	i	11.4*	i	i	i	i	i
O=C1c2ccccc2-c2c1cccc2C(=O)N1CCCCC1	i	i	i	i	i	x	x	x	x
COC(=O)c1c(-c2ccc(F)cc2)csc1NC(=O)c1ccco1	i	i	i	21.5*	i	22.0%*	i	i	i
O=C1/C(=C\c2ccc(Br)cc2)SC(=S)N1NS(=O)(=O)c1ccccc1	i	i	i	i	i	x	x	x	x
CCC(Sc1nc2ccccc2c(=O)n1CCN1CCOCC1)C(=O)NCc1cccnc1 (stereo unspecified)	i	i	i	6.64*	i	i	i	i	47*
O=C(Nc1ccc(Br)cc1)c1ccccc1Br	i	i	i	16.3*	i	i	i	i	i
CNC(=O)[C@H]1O[C@@H](n2cnc3c(NCc4cccc(I)c4)ncnc32)[C@H](O)[C@@H]1O	i	x	i	10.5*	x	i	i	i	i
S=C1NC2=C(CCC/C2=C\c2ccccc2)C(c2ccccc2)N1 (stereo unspecified)	i	i	i	i	i	x	x	x	x
c1ccc(CC2CCN(c3ncnc4sccc34)CC2)cc1	x	i	x	x	i	x	x	x	x

High-throughput results from PubChem.
